CYP2C19 act = activators of human cytochrome P450 2C19 | P33261 | recombinant CYP2C19, luciferin-H EGE luminescence; hits give high values; 0 = fully inhibited enzyme, 1 = untreated enzyme | activation factor at 5 µM | 96,000 tested, under 10 active | AID 1025;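 active = activation factor of at least 2 at 5 µM in the primary screen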
CYP2C9 inh = blocks human cytochrome P450 2C9 | hit rate 20% among 96,000 | P11712 | CYP2C9 Supersomes, luciferin-H conversion, luminescence | inhibition, % at 5 µM | AID 777;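 active = blocking of liver enzyme CYP2C9 beyond about 50% at 5 µM, limit read from the data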
Target sequence (P11712 whole entry, looked up): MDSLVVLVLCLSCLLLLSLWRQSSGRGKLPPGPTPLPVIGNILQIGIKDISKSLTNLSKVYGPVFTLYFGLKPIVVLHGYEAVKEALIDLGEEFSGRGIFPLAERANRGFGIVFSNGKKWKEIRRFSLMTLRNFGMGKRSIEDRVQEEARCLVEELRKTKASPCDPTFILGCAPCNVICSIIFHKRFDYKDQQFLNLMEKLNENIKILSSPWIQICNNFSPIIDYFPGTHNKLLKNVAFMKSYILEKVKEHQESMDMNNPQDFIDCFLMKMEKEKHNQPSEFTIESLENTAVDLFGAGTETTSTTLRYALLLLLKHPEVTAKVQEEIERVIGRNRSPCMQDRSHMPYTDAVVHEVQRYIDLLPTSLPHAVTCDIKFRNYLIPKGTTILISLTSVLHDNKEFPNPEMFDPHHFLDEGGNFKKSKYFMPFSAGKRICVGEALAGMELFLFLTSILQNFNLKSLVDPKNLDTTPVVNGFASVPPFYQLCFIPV
CYP2C9 activ = CYP2C9 (human) activation; recombinant CYP2C9, luciferin-H conversion, luminescence; hits give high values; factor 1 = untreated enzyme, 0 = blocked; activation factor at 5 µM; hit rate 1.4% among 96,000; P11712;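 active = activation factor of 2 or more for CYP2C9 at a 5 µM dose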
CYP2C19 inh = inhibitors of human CYP2C19 | AID 778 | hit rate 21% among 96,000 | CYP2C19 Supersomes, luciferin-H EGE luminescence, 30 min | inhibition, % at 5 µM;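 active = CYP2C19 inhibition above a set limit at 5 µM in the primary screen, cut at about 50% in these data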
tolC growth inh = growth inhibitors of E. coli BW25113 tolC mutant | OD615 | growth inhibition, % at 10 µM (by protocol) | AID 573 | hit rate 2.2% among 65,000;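 active = growth inhibition at or above a cutoff equal to the mean over every tested compound plus 3 SD, cut at about 60% in these data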;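 note: growth measured after 20 h incubation at 37 °C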
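Signal: optical density read at 615 nm; Assay system: E. coli ΔtolC::kan strain BW25113; Times: 20 h incubation with compound, 37 °C; Dosing: 10 µM final, single dose.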
Ecoli WT expand = growth inhibitors of E. coli BW25113 wild type. hit rate 0.15% among 98,000. growth inhibition, % at 100 µM. OD600 absorbance;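 active = growth inhibition above about 50% at one test dose, limit read from the data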;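 note: growth measured after 20 h incubation at 37 °C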
Numbers stand for hits; . = inactive; / = no result shown. Most compounds without a hit are left out; they make up all but 29% or so of the library.

SMILES	CYP2C19 act	CYP2C9 inh	CYP2C9 activ	CYP2C19 inh	tolC growth inh	Ecoli WT expand
CCOc1cc(C)ccc1OCc1nnc(SCC(=O)c2cccc([N+](=O)[O-])c2)n1C	.	.	.	.	/	.
CC(=O)COc1ncn(-c2ccccc2)n1	.	.	.	.	/	.
COCCN1Cc2cccc(C(=O)NC(C)c3cccs3)c2C1=O (stereo not given)	.	.	.	63	/	.
CN1OC(COC(=O)c2ccccc2)CC1c1ccccc1 (stereo not given)	.	.	.	.	/	.
CCNC(=O)COc1cccc2ccccc12	.	.	.	54	/	.
O=C(C(Cc1ccccc1)NS(=O)(=O)c1cccc2cccnc12)N1CCc2ccccc21 (stereo not given)	.	.	.	.	/	.
COc1ccc(CNc2cccc(F)c2)cc1Br	.	.	.	.	/	.
CCCC(=O)Nn1cnc2c(c1=O)C1(CCCCC1)Cc1ccccc1-2	.	64	.	50	/	.
CCN(CC)C(C(=O)Nc1ccc2c(c1)OCO2)c1ccccc1 (stereo not given)	/	/	/	/	.	/
CCNC(=O)c1ccc(-n2nc(C(F)(F)F)c3c2CCCC3)cc1	.	.	2.5	.	/	.
O=C(N/N=C/c1ccc2cccc(OCc3ccccc3)c2n1)c1ccc(Br)cc1	.	.	.	.	/	.
Cc1ccc(Nc2nnc(SCC(=O)Nc3ccc(S(=O)(=O)N4CCOCC4)cc3)s2)cc1	.	74.4	.	.	/	.
Cc1cc(C)nc(-n2nc(C)c(Sc3ccc(F)cc3)c2N)n1	.	66	.	79	.	.
O=C(Nc1ccc(F)cc1F)c1ccco1	.	.	.	.	.	.
CC1=C(C(=O)OC(C)C)C(c2ccc(Br)s2)NC(=O)N1 (stereo not given)	.	.	.	82	/	.
Cc1cccc(C(=O)NC(=S)N2CCN(C)CC2)c1	.	.	.	.	/	.
COc1ccc(CCNc2oc(-c3ccco3)nc2C#N)cc1	/	/	/	/	.	.
CC(=O)Nc1nc(C)c(-c2csc(Nc3ccc(O)cc3)n2)s1	.	76.0	.	.	.	.
Brc1ccc2c(c1)C(c1ccc(N3CCOCC3)cc1)=NNC(c1cccs1)=N2	.	.	.	.	/	.
O=C(COC(=O)C1CC1)NCc1ccccc1Cl	.	.	.	70	/	.
COc1cc(C(c2sc3nc(C)nn3c2O)N2CCc3ccccc3C2)cc(OC)c1OC (stereo not given)	.	.	.	83.7	.	.
CC[C@@H](C)[C@H](NC(=O)C1CCN(C(=O)[C@@H](NS(=O)(=O)c2ccc(C)cc2)C(C)C)CC1)C(=O)O	.	.	.	.	.	.
COc1ccc(CC(=O)N2CC(C)CC(C)C2)cc1 (stereo not given)	.	.	.	.	/	.
C=CCN=C(NC#N)SCc1ccccc1	.	.	.	.	/	.
O=C1c2ccccc2C(=O)N1Cc1nn2c(-c3ccc(Cl)cc3)nnc2s1	.	.	.	.	.	/
SMILES	CYP2C19 act	CYP2C9 inh	CYP2C9 activ	CYP2C19 inh	tolC growth inh	Ecoli WT expand
Cc1ccc(-c2nc3cnccn3c2Nc2c(C)cccc2C)o1	.	63	.	99	/	.
O=C1c2cnc3nc(SCc4ccccc4)nn3c2CC2c3ccccc3CCN12 (stereo not given)	.	.	.	.	/	.
C/C(N)=C(/C#N)C(=O)COC(=O)CCSc1ccccc1	.	.	.	68	.	.
Cc1csc(NC(=O)CSc2nc(C)cs2)n1	.	.	.	57.8	.	.
CCCOc1ccccc1C(=O)NC(CO)C(=O)O (stereo not given)	.	.	.	.	/	.
Cc1c(N(C(=O)c2cc(=O)[nH]c3ccccc23)C(C)C)c(=O)n(-c2ccccc2)n1C	.	.	.	.	.	.
COc1ccc(CNC(=O)COC(=O)c2cc(-c3cccs3)nc3ccccc23)cc1OC	.	75	.	.	/	.
COc1ccc(C2N(c3cccc(Cl)c3)C(=O)C3CCCN32)cc1 (stereo not given)	.	66	.	.	.	.
COc1cc2c(cc1NC(=O)CN(C)Cc1nc3ccccc3c(=O)[nH]1)oc1ccccc12	.	.	.	.	.	.
O=C1CCCCCN1Cc1ccccc1	.	.	.	.	/	.
CC(C)Oc1ccc(C(=O)N2CCCc3ccccc32)cc1	.	.	.	97	.	.
COc1ccc(NC(=O)CC2Sc3ncnn3C2=O)cc1 (stereo not given)	.	.	.	.	.	.
Cc1ncc(S(=O)(=O)c2ccc(Cl)cc2)c(-c2ccccc2)n1	.	.	.	.	/	.
O=c1c2nnn(Cc3ccccc3)c2ncn1-c1ccccc1	.	.	.	.	.	.
C=CCN(CC=C)c1cnn(-c2nc3ccccc3[nH]2)c(=O)c1Cl	.	54	.	56	/	.
O=C(NCc1ccc2c(c1)OCO2)C1CCC(CNS(=O)(=O)c2ccc(Cl)cc2)CC1 (stereo not given)	.	.	.	.	/	.
CCCCC1CCC(C(=O)Nc2c(C)n(C)n(-c3ccccc3)c2=O)CC1 (stereo not given)	/	/	/	/	.	/
COC(=O)c1cc(S(=O)(=O)N2CCC(C)CC2)ccc1F	.	.	.	88	.	.
Cc1cc(C)c(C)c(OCCCn2ccnc2)c1	.	95	.	100	/	.
CC(=O)c1nn(-c2cccc(Br)c2)cc1C(=O)c1ccc(C)cc1	.	61	.	.	/	.
COc1cc(C(=O)Nc2ccc(S(=O)(=O)N3CCCCC3C)cc2)cc(OC)c1OC (stereo not given)	.	.	.	.	.	.
O=[N+]([O-])c1ccc(N2CCN(S(=O)(=O)c3ccc(Cl)cc3)CC2)cc1NCC1CCCO1 (stereo not given)	.	.	.	.	/	.
C/C(N)=C(/C#N)C(=O)COC(=O)c1cc(C)n(-c2ccc(F)cc2)c1C	.	.	.	59	.	.
Fc1ccc2c(c1)C(c1ccc(N3CCOCC3)cc1)=NNC(c1cccs1)=N2	.	84	.	90	/	.
COc1ccc(NC(=O)N2c3ccccc3CC2C)cc1OC (stereo not given)	.	66	.	.	.	.
SMILES	CYP2C19 act	CYP2C9 inh	CYP2C9 activ	CYP2C19 inh	tolC growth inh	Ecoli WT expand
O=C(NC1CC1)C1CCN(c2ccc(S(=O)(=O)N3CCOCC3)cc2Cl)CC1	.	78.1	.	.	.	.
CC(C)CNC(=O)CCc1c[nH]c2ccccc12	.	.	.	84	/	.
Cc1ccc(NC(=O)CNc2ccc(OC(C)C)cc2)cc1	.	70	.	.	/	.
Cc1ccc(NC(=O)CSCC(=O)Nc2ncc3c(n2)CC(c2ccco2)CC3=O)cc1 (stereo not given)	.	62	.	.	.	.
CNC(=O)CN(C1CCCCC1)S(=O)(=O)c1ccc(F)cc1	.	.	.	66	.	.
CCOc1ccc(NC(=O)CCN2CCCCC2)cc1	.	.	.	.	.	.
CCc1cc2ccccc2nc1SCC(=O)Nc1cc(C)on1	.	.	.	.	.	.
O=C(N/N=C1\CCCc2ccccc21)C(O)c1ccccc1 (stereo not given)	.	.	.	.	/	.
Cc1ccc(N(CC(=O)N2CCN(c3ccc(F)cc3)CC2)S(=O)(=O)c2c(C)nn(C)c2C)cc1	.	.	.	85.1	.	.
COc1ccc(NC(=O)CSc2nc3c(c(=O)n2-c2ccccc2)SCC3)c(OC)c1	.	.	.	.	.	.

Bioassay records deposited in PubChem by several laboratories.
